# Only some compounds are listed: those with a hit (about 1.8% of all), similar ones and a draw of the others.
# CHRM4 agonist – agonists of human muscarinic M4 receptor (CHRM4); P08173; CHO-K1 hM4/Gqi5, Fluo-8 calcium fluorescence; vehicle 0%, full acetylcholine response 100%; activation, % at 3 µM; actives 0.14% (n = 360,000); AID 624127;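 active means activation above the run mean over all test wells plus 3 SD, cut at about 32% in these data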;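 further: peak over basal fluorescence ratio per well then scaled between controls; 0% = DMSO wells and 100% = acetylcholine at EC100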
# M5 antag – blocks acetylcholine activation of human M5 receptor; P08912; CHO-hM5 cells, Fluo-8 calcium fluorescence, ACh EC80; inhibition, % at 3 µM; actives 0.59% (n = 360,000); AID 624040;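 active means inhibition above a per-plate cutoff, the mean of that plate's test compounds plus 3 SD, cut at about 27% in these data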;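 further: 0% = acetylcholine EC80 with DMSO and 100% = DMSO without agonist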
# Target sequence (P08912 whole entry, looked up): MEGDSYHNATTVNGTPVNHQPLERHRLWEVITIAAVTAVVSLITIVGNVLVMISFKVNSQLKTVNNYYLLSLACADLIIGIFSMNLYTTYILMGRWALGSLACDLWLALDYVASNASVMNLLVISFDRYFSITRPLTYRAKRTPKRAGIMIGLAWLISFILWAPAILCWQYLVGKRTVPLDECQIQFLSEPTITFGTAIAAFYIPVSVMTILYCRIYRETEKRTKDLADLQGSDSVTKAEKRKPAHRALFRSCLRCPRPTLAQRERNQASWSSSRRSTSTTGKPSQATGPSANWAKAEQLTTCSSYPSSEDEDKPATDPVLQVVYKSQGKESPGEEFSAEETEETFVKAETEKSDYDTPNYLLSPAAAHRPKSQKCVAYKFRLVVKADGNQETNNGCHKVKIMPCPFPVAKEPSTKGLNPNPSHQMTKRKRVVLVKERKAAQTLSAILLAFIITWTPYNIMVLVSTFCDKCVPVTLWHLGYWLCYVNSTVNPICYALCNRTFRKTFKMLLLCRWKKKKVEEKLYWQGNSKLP
# CHRM5 PAM – CHRM5 positive allosteric modulation; P08912; CHO-K1 hM5, Fluo-8 calcium, ACh EC20 PAM; 0% = ACh EC20, 100% = ACh EC100; activation, % at 3 µM; actives 0.3% (n = 360,000); AID 624038;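 active means activation above the run cutoff, the mean activation of all test compounds plus 3 SD, cut at about 18% in these data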
#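 Assay system – human M5 receptor in CHO-K1 cells · Read-out – % activation, ACh-normalized · Technique – Fluo-8 calcium fluorescence · Dosing – single-point, 3 µM nominal · Incubation – Fluo-8 loading 80 min at 37 °C plus 30 min room temperature · Repeats – singlicate, one well per test compound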
# CHRM4 antagonist – blocks acetylcholine activation of human M4 receptor; CHO-hM4 cells, ACh EC80, Fluo-8 calcium fluorescence; inhibition, % at 3 µM; actives 0.73% (n = 360,000);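 active means inhibition above its plate's cutoff, the mean inhibition of sample wells plus 3 SD, cut at about 27% in these data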;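 further: 0% = acetylcholine EC80 with DMSO and 100% = DMSO without agonist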
# M5 ag – CHRM5 agonism in calcium assay | CHO-K1 hM5 cells, Fluo-8 calcium fluorescence; 0% DMSO wells, 100% maximal acetylcholine response | actives 0.19% (n = 360,000) | P08912 | activation, % at 3 µM;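 active means activation above the run's mean over test compounds plus 3 SD, cut at about 23% in these data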;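 further: signal is peak over basal fluorescence ratio across the kinetic read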
# M4 PAM – positive allosteric modulators of human muscarinic M4 receptor | P08173 | CHO-K1 hM4/Gqi5, Fluo-8 calcium fluorescence, ACh EC20; 0% = ACh EC20, 100% = maximal ACh | activation, % at 3 µM | actives 0.4% (n = 360,000) | AID 624126;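 active means activation above its plate's cutoff, the mean activation of sample wells plus 3 SD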
# Active calls of the source: *.
SMILES,CHRM4 agonist,M5 antag,CHRM5 PAM,CHRM4 antagonist,M5 ag,M4 PAM
O=C1/C(=C\c2cccnc2)N2CCC1CC2,1,11,0,-2,-4,-6
C[N+]1(C)C2CC[C@H]1CC(OC(=O)C(CO)c1ccccc1)C2 (stereo partly drawn),0,99*,-18,99*,-1,-18
c1ccc(N2[C@@H]3CC[C@H]2c2ccccc2C3)cc1,-2,0,-5,-17,0,2
CC(C)OS(C)(=O)=O,1,5,-6,-2,2,5
Clc1ccc(C[n+]2c(-c3ccccc3)cc(-c3ccccc3)cc2-c2ccccc2)cc1,6,23,-19,31*,-9,-10
O=c1[nH]c2ccccc2n1C1CCN(C(CCc2ccccc2)c2nnnn2Cc2ccccc2)CC1 (stereo not drawn),20,6,-14,21,9,-8
CC1(C(O)(C#CCN2CCCCC2)c2ccccc2)CCCC1 (stereo not drawn),2,99*,-34,99*,-16,-26
O=C(c1ccc2c(c1)OCO2)C1CCCN(CC2CCCCC2)C1 (stereo not drawn),0,8,-11,41*,-11,-24
CCN1CCN(c2nc3c(c(=O)[nH]2)CCCC3)CC1,0,-7,7,-1,2,26*
C[N+]1(C)C2CCC1CC(OC(=O)c1c[nH]c3ccccc13)C2 (stereo not drawn),0,0,-7,-5,-1,0
CCN(CC)CCC(=O)O[C@H]1CC[C@]2(C)C3CC[C@@]4(C)C(CC[C@]4(C)O)C3CC[C@H]2C1 (stereo partly drawn),29,27,-37,28*,1,-10
CC(Cc1ccccc1Sc1ccccc1)N(C)C (stereo not drawn),3,99*,-21,92*,-7,-40
CN1CCN2c3ccccc3CC3(C(=O)N(C)C(=O)N(C)C3=O)C2C1 (stereo not drawn),0,6,10,0,0,21
CN1C(=O)CCC2(C)C1=CCC1C2CCC2(C)C1CCC2(C)O (stereo not drawn),2,-7,18*,-4,4,13
COc1ccc(C(c2nnnn2-c2ccc3c(c2)OCCO3)N2CCC3(CC2)C(=O)NCN3c2ccccc2)cc1 (stereo not drawn),6,9,-6,1,2,0
OCC[N+]12CCC(CC1)C(C(O)(c1ccccc1)c1ccccc1)C2 (stereo not drawn),0,6,-9,-3,-18,-33
COC(=O)C1=C(c2ccc(F)cc2F)C[C@@H]2CC[C@H]1N2C(=O)NC(C)C,0,4,6,2,-2,5
CCCC[N+]12CCC(CC1)C(=C(c1ccccc1)c1ccccc1)C2,1,72*,-19,57*,-9,-16
O=C1NCN(c2ccccc2)C12CCNCC2,1,-1,0,-5,-4,10
CCCOC(=O)c1ccc(-[n+]2c(-c3ccccc3)cc(-c3ccccc3)cc2-c2ccccc2)cc1,5,31*,-41,46*,-8,-14
c1ccc2c[n+](CCCCCCCCCC[n+]3ccc4ccccc4c3)ccc2c1,1,3,-16,27*,-7,-10
